For orientation: IC50 means the midpoint of a concentration-inhibition curve.

The values below come from ChEMBL document CHEMBL2074271 (J Pharmacol Exp Ther, 2002).

Values joined by “and” are separate entries in the source; they are usually repeats but may differ in a detail not shown here. Equal entries are not always repeated.

Holding throughout (assay type): functional, cell-based
Test [1] has as its target T1, Solute carrier family 22 member 2 (Rattus norvegicus, UniProt Q9R0W2).
T1 sequence (Q9R0W2 whole entry): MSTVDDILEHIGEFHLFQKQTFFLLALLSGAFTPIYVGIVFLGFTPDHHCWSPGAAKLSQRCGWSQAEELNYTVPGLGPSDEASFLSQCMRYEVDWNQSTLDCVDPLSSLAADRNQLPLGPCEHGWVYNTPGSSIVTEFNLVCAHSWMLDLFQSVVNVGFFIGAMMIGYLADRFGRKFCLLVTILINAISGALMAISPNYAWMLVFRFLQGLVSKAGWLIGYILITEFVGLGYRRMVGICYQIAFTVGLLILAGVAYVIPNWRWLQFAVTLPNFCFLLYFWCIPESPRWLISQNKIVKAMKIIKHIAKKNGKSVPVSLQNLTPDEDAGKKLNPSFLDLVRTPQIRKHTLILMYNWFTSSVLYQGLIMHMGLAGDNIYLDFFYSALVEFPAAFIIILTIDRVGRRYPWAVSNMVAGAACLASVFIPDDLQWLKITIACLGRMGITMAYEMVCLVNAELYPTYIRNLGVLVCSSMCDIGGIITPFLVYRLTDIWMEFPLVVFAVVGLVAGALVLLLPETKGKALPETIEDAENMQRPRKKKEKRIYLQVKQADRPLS
In words: TP_TRANSPORTER: inhibition of TEA uptake (in the absence of bicarbonate) (TEA: 20 uM) in OCT2-expressing HEK293 cells. The essentials: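 Uptake in rOCT1- or rOCT2-expressing stably transfected HEK 293 cells, run in bicarbonate-free Cross-Taggart phosphate buffer, pH 7.4, 25°C. 20 μM [14C]TEA final, 3 s incubation across inhibitor concentrations; ice-cold stopping buffer, centrifugation, washes, scintillation counting. Expressed relative to control uptake without inhibitor; IC50 mean ± S.E.M. of 3–6 experiments.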

Test [2] has as its target T2, Solute carrier family 22 member 1 (Rattus norvegicus, UniProt Q63089).
T2 sequence (Q63089 whole entry): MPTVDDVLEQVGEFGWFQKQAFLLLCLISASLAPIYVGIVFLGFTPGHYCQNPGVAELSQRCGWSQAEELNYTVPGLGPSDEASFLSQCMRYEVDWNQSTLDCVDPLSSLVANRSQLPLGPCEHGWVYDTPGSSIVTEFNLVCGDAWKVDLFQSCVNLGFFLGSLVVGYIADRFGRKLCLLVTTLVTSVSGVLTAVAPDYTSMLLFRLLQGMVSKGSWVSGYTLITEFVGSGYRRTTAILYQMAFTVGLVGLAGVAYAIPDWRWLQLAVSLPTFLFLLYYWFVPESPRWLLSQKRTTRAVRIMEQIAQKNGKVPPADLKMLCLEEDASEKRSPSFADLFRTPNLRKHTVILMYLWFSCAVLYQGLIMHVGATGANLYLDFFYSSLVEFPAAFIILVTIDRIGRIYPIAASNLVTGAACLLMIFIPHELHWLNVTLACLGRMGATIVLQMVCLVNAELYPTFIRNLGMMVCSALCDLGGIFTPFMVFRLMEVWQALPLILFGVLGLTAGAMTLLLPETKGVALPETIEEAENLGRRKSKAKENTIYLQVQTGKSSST
Description: TP_TRANSPORTER: inhibition of TEA uptake (in the presence of bicarbonate) (TEA: 20 uM) in OCT1-expressing HEK293 cells. The essentials:
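Stably rOCT1- or rOCT2-transfected HEK 293 cells suspended in bicarbonate (25 mM) Krebs-Henseleit buffer, pH 7.4 set by 95% O2/5% CO2 bubbling, 25°C.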

In test [3] the target is T1, Solute carrier family 22 member 2. In words: TP_TRANSPORTER: inhibition of TEA uptake (in the presence of bicarbonate) (TEA: 20 uM) in OCT2-expressing HEK293 cells. The essentials: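 Stably rOCT1- or rOCT2-transfected HEK 293 cells suspended in bicarbonate (25 mM) Krebs-Henseleit buffer, pH 7.4 set by 95% O2/5% CO2 bubbling, 25°C. […] Percent of uninhibited control; IC50 mean ± S.E.M. of 3–6 experiments.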

The target in test [4] is T2, Solute carrier family 22 member 1. Description: TP_TRANSPORTER: inhibition of TEA uptake (in the absence of bicarbonate) (TEA: 20 uM) in OCT1-expressing HEK293 cells. The essentials: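 Uptake in rOCT1- or rOCT2-expressing stably transfected HEK 293 cells, run in bicarbonate-free Cross-Taggart phosphate buffer, pH 7.4, 25°C. 20 μM [14C]TEA final, 3 s incubation across inhibitor concentrations; ice-cold stopping buffer, centrifugation, washes, scintillation counting.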

Test [5] has the same target. In words: TP_TRANSPORTER: inhibition of Amantadine uptake (in the presence of bicarbonate) (Amantadine: 10 uM) in OCT1-expressing HEK293 cells. The essentials: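 Rat OCT1 or OCT2 stably transfected HEK 293 cells, grown to 80% confluence, detached and resuspended in KHS (25 mM bicarbonate, pH 7.4, gassed O2/CO2 95%/5%), protein 5–6 mg/ml. […] Highest cyanine863 tested 200 μM. IC50 from 3–6 experiments.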

With `NC12CC3CC(CC(C3)C1)C2` [AMANTADINE], the IC50 in test [1] was 290 µM; in test [2], 500 µM; in test [3], 210 µM; in test [4], 280 µM.

As for `CC[n+]1c(CC2C=C(C)N=C(c3ccccc3)N2C)ccc2ccccc21` (stereo not drawn) [Cyanine-863], the IC50 in test [5] was 89 µM and > 200 µM; in test [1] it was 1.2 µM; in test [2], 0.4 µM; in test [3], 1 µM; in test [4] it was 0.45 µM.

On to `CCN(CC)CCNC(=O)c1ccc(N)cc1` [PROCAINAMIDE], for which the IC50 in test [1] amounted to 215 µM; in test [3], 90 µM.

Regarding `C=C[C@H]1C[N@@]2CC[C@H]1C[C@H]2[C@H](O)c1ccnc2ccc(OC)cc12` [QUININE], the half-inhibitory concentration (IC50) in test [1] worked out at 38 µM; in test [3], 13 µM.
